OXTR agonist – human OXTR agonists, primary screen, fluorescence, CHO-OTR cells, Fluo-8 calcium. Fluo-8 calcium fluorescence; normalized: DMSO 0%, oxytocin 100%. activation, % at 3 µM. 320,000 compounds, 0.32% hits. AID 2435, 2010;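 active = activation above the mean of all tested compounds plus 3 SD, cutoff set per screening run, cut at about 20% in these data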;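 also: peak over basal fluorescence ratio from a 100 s FLIPR kinetic read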
TRPML3 agonist – human TRPML3 channel agonists, primary screen, cell-based, HEK293 TRPML3-YFP, Fluo-8 calcium fluorescence, 3 µM; 100% = the carbachol control signal; activation, % at 3 µM; 220,000 compounds, 0.29% hits; AID 1448, 2008;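 active = activation above its plate's cutoff, the mean activation of the plate's test wells plus 3 SD, cut at about 12% in these data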
Target sequence (Q8TDD5 whole entry, looked up): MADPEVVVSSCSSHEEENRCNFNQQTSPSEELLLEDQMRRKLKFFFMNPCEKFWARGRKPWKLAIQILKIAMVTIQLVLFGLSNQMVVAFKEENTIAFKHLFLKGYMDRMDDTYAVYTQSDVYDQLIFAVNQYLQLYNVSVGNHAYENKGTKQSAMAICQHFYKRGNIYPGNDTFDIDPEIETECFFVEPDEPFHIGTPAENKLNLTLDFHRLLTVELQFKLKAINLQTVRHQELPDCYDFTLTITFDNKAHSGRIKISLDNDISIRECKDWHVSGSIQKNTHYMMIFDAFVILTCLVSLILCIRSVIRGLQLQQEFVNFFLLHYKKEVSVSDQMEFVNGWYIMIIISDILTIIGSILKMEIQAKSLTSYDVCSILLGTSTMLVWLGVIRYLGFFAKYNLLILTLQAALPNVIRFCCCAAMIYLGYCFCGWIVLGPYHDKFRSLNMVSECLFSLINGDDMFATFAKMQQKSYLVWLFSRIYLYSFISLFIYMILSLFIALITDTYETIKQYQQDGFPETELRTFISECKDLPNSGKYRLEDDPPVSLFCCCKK
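Test system: HEK293 cells stably carrying human TRPML3-YFP; Doses: single dose, 3 µM final nominal compound, 0.3% DMSO final; Schedule: dye loading 1 h 37 °C then 30 min ambient, 125 s read; Technique: Fluo-8 calcium fluorescence; Benchmarks: high control carbachol 87 µM, low control DMSO.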
TRPN1 ag – zebrafish TRPN1 channel agonists, primary screen, cell-based, HEK293, calcium fluorescence | transient receptor potential cation channel N1 (TRPN1/NompC), Danio rerio | HEK293 zebrafish TRPN1-YFP, Fluo-8 calcium fluorescence; 100% = response to 87 µM carbachol | activation, % at 3 µM | 220,000 compounds, 0.18% hits;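 active = activation above its plate's cutoff, the mean activation of test wells on that plate plus 3 SD, cut at about 19% in these data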
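Material: zebrafish TRPN1-YFP in HEK293 cells. Doses: one dose of 3 µM, 0.3% DMSO. Incubation: dye 1 h 37 °C plus 30 min RT. Measured by: intracellular calcium fluorescence with Fluo-8.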
OXTR potentiate – human OXTR potentiators, primary screen, fluorescence, CHO-OTR cells, Fluo-8 calcium | Oxytocin receptor (Homo sapiens), P30559 | Fluo-8 calcium fluorescence, potentiator mode; 0% = oxytocin EC15, 100% = EC100 | activation, % at 3 µM | 320,000 compounds, 0.061% hits | AID 2445, 2010;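 active = activation above that plate's cutoff, the mean activation of tested compounds plus 3 SD, cut at about 6.6% in these data, passing the limit was not always enough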
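assay system = CHO-OTR cells, human receptor | schedule = compound 6 min at room temperature before oxytocin, 100 s read | detection = Fluo-8 intracellular calcium fluorescence, ex 470-495, em 515-575 nm | evaluation = normalized max/min fluorescence ratio, % activation | control set = EC15 oxytocin alone as 0%, 75 nM oxytocin (EC100) as 100%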
V1R ag counter – agonists of human V1a receptor, primary screen, counter-screen for OXTR agonist project, fluorescence, CHO-V1R cells. activation, % at 3 µM. AID 2797, 2010. 320,000 compounds, 0.25% hits. Fluo-8 calcium fluorescence, agonist mode; 0% DMSO, 100% 3 nM vasopressin;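 active = activation above the mean activation of all tested compounds plus 3 SD, per screening run, cut at about 20% in these data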;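 also: signal is peak over basal fluorescence ratio across a 100 second FLIPR read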
OXTR ag confirm – human OXTR agonists, confirmation, fluorescence, CHO-OTR cells, triplicate; shares compounds with OXTR agonist; Fluo-8 calcium fluorescence, agonist; activation, % at 3 µM; 390 compounds, 20% hits; AID 434963, 2010;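 active = mean activation above about 20% derived from the earlier single-dose screen, limit read from the data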;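 also: peak over minimum fluorescence ratio per well during a 100 second FLIPR read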
V1R ag counter 3x – V1a receptor agonists, calcium signal, counter-screen for OXTR agonist project, triplicate, fluorescence, CHO-V1R cells | shares compounds with OXTR agonist | Fluo-8 calcium fluorescence | activation, % at 3 µM | 390 compounds, 10% hits;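 active = mean activation over triplicate exceeds the hit threshold set in the earlier primary screen, cut at about 20% in these data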;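 also: peak over basal fluorescence ratio within a 100 second read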
Each line names hits and unclear results; the compound was inactive in the other large screens (follow-up assays come after a bar, where shown). An excerpt weighted towards active compounds, which were near 0.55% of everything screened.

COc1ccc(NS(=O)(=O)c2ccc(-n3nnc4ccccc43)c([N+](=O)[O-])c2)cc1	OXTR agonist 24 | OXTR ag confirm inactive | V1R ag counter 3x inactive
CC(C)(C)CC(=O)Nc1nnc(C(F)(F)F)s1	none
CCn1nc(C)c(CN2CCC(Oc3ccc(C(=O)N4CCCC4)cc3)CC2)c1C	none (no result: TRPML3 agonist, TRPN1 ag)
CC(=O)C1=C(c2ccccc2)NC(=S)NC1c1cc(Cl)c(OC(C)C)c(Cl)c1 (configuration not stated)	OXTR agonist 19.9 | OXTR ag confirm inactive | V1R ag counter 3x inactive
Cc1ccc(NC(=O)Cc2ccccc2)cc1S(=O)(=O)N1CCOCC1	none (no result: TRPML3 agonist, TRPN1 ag)
CC(C)(CNC(=O)c1ccc(S(=O)(=O)Nc2ccc(Cl)cc2)cc1)N1CCOCC1	OXTR agonist 21.4 (no result: TRPML3 agonist, TRPN1 ag) | OXTR ag confirm inactive | V1R ag counter 3x inactive
C1=C(CCNc2ncnc3c2[nH]c2ccccc23)CCCC1	OXTR agonist 20.8, TRPN1 ag 20.9 | OXTR ag confirm inactive | V1R ag counter 3x inactive
O=C(/C=C/c1ccco1)OCC(=O)c1ccc(OC(F)F)cc1	none (no result: TRPML3 agonist, TRPN1 ag)
C=CCOC(=O)C1=C[C@@H](c2csc3ccccc23)C[C@@H](OCCCCO)O1	none (no result: TRPML3 agonist, TRPN1 ag)
CN1CCC(N(C)S(=O)(=O)c2ccc(NC(=O)COc3ccc(Br)cc3Cl)cc2)CC1	OXTR agonist 24.9 (no result: TRPML3 agonist, TRPN1 ag) | OXTR ag confirm inactive | V1R ag counter 3x inactive
COc1ccc(CN(C)C(=O)c2ccc(NS(=O)(=O)c3ccc(F)cc3)cc2)c(OC)c1	none (no result: TRPML3 agonist, TRPN1 ag)
O=C1NC[C@@H](Cc2cccc3ccccc23)N(CC2(c3ccccc3)CC2)C1=O	OXTR agonist 22.5 (no result: TRPML3 agonist, TRPN1 ag) | OXTR ag confirm inactive | V1R ag counter 3x inactive
COc1cc(OC)c(OC)cc1CCC(C)NCCC(c1ccccc1)c1ccccc1 (configuration not stated)	OXTR agonist 22 (no result: TRPML3 agonist, TRPN1 ag) | OXTR ag confirm inactive | V1R ag counter 3x inactive
Cc1cccc(CSC(=N)N)c1	none
Nc1nc2ccccc2n1CCOc1ccc(Br)cc1	OXTR agonist 21 (no result: TRPML3 agonist, TRPN1 ag) | OXTR ag confirm inactive | V1R ag counter 3x inactive
O=C(O)c1ccccc1C(=O)c1ccc(N2CCCC2)c([N+](=O)[O-])c1	none
CCCCN(CCCC)c1ccc(C(=O)c2ccccc2C(=O)O)c(O)c1	OXTR agonist 34.3 | OXTR ag confirm inactive | V1R ag counter 3x inactive
Cc1nn(-c2ccccc2)c(N)c1Sc1cccc([N+](=O)[O-])c1	none
Nc1nc(Cl)cc(N2CCC(c3cc(-c4ccc(Cl)cc4)n[nH]3)CC2)n1	OXTR agonist 22.2 | OXTR ag confirm inactive | V1R ag counter 3x inactive
OC(c1cc(C(F)(F)F)nc2c(C(F)(F)F)cccc12)C1CCCCN1 (configuration not stated)	OXTR agonist 23.6 (no result: TRPML3 agonist, TRPN1 ag) | OXTR ag confirm inactive | V1R ag counter 3x inactive
COc1ccc(CC(=O)NC(=S)Nc2ccc(S(=O)(=O)NC(C)(C)C)cc2)cc1	OXTR agonist 20.0 | OXTR ag confirm inactive | V1R ag counter 3x inactive
Cc1cccc(OCC(=O)Nc2ccncc2)c1C	OXTR agonist 20.3 (no result: TRPML3 agonist, TRPN1 ag) | OXTR ag confirm inactive | V1R ag counter 3x inactive
c1cc2c3c(cccc3c1)NC1(CCCCCC1)N2	none
COc1ccc(C(CCN2CCCCC2)c2c(OC)cc(OC)c3c(-c4ccccc4)cc(=O)oc23)cc1 (configuration not stated)	OXTR agonist 21 (no result: TRPML3 agonist, TRPN1 ag) | OXTR ag confirm inactive | V1R ag counter 3x inactive
CC(=O)Nc1ccc(/C(C)=N/Nc2nc(Nc3cccc4ccccc34)nc(N3CCOCC3)n2)cc1	OXTR agonist 25 | OXTR ag confirm inactive | V1R ag counter 3x inactive
COc1ccc(CCN2C(=O)NC(NS(=O)(=O)c3ccccc3)(C(F)(F)F)C2=O)cc1OC (configuration not stated)	none (no result: TRPML3 agonist, TRPN1 ag)
COc1ccc(S(=O)(=O)Nc2ccc(N3CCOCC3)cc2)cc1	none (no result: TRPML3 agonist, TRPN1 ag)
CS(=O)(=O)N1CCCC(c2nc(-c3ccc(S(=O)(=O)NCc4ccccc4)cc3)no2)C1 (configuration not stated)	OXTR agonist 19.7 | OXTR ag confirm inactive | V1R ag counter 3x inactive
C=CCN(C(=O)c1csnn1)C(C(=O)NC1CCCC1)c1ccccc1 (configuration not stated)	none (no result: TRPML3 agonist, TRPN1 ag)
COc1ccc2c(c1)CC/C(=C\c1ccc(OC)c(Cn3nc(C)cc3C)c1)C2=O	OXTR agonist 36.5 | OXTR ag confirm inactive | V1R ag counter 3x inactive
O=c1oc2ccccc2n1Cc1cccc(C(F)(F)F)c1	none (no result: TRPML3 agonist, TRPN1 ag)
CNC[C@H](Cc1ccccc1)NC[C@@H](Cc1cccc2ccccc12)NCCc1ccc(C)cc1	OXTR agonist 21.2 (no result: TRPML3 agonist, TRPN1 ag) | OXTR ag confirm inactive | V1R ag counter 3x inactive
CC1C/C(=C/c2ccco2)C(=O)/C(=C/c2ccco2)C1 (configuration not stated)	OXTR agonist 24.3 | OXTR ag confirm inactive | V1R ag counter 3x inactive
CN(c1ccccc1)c1ccc(/C=C/[N+](=O)[O-])cc1	OXTR agonist 29 | OXTR ag confirm 26 | V1R ag counter 3x 32
CCCCCCOc1ccc(OCC(O)CN2C(=O)NC(C)(C)C2=O)cc1 (configuration not stated)	OXTR agonist 24 | OXTR ag confirm inactive | V1R ag counter 3x inactive
CCCOc1ccc(C(=O)CCC(=O)OCC(=O)Nc2cc(C)on2)cc1	none (no result: OXTR agonist, OXTR potentiate, V1R ag counter)
CC(=O)c1ccc(N2CCN(c3ccccc3O)CC2)c([N+](=O)[O-])c1	OXTR agonist 23.4 (no result: TRPML3 agonist, TRPN1 ag) | OXTR ag confirm inactive | V1R ag counter 3x inactive
CCN(CC)Cc1c(C(=O)N/N=C/c2cccc(OCc3cccc(Cl)c3)c2)nnn1-c1nonc1N	none (no result: TRPML3 agonist, TRPN1 ag)
O=C(N/N=C\c1cn(-c2ccccc2)nc1-c1ccccc1)c1ccc(Br)o1	none
CC(C)(CNCc1ccccc1)NS(=O)(=O)c1ccccc1	none (no result: TRPML3 agonist, TRPN1 ag)
O=C(NCc1ccco1)C1CCCN(c2nnc(-n3cccc3)s2)C1 (configuration not stated)	none (no result: TRPML3 agonist, TRPN1 ag)
COc1cc(CNCc2ccccn2)ccc1OCc1ccc(Cl)cc1Cl	OXTR agonist 25.0 | OXTR ag confirm inactive | V1R ag counter 3x inactive

Assay outcomes from PubChem.
